In ChEMBL document CHEMBL2384907, “Identification of substituted pyrimido[5,4-b]indoles as selective Toll-like receptor 4 ligands” (J Med Chem, 2013) one finds Activity data, which are given here for 1 molecule.

Assay type in all cases: cell-based
The target in test [1] is Toll-like receptor 4 (Homo sapiens) (UniProt O00206). As to the kind of experiment: Activation of TLR4 in human PBMC cells assessed as AUC of IL8 release at 10 uM after 18 hrs by ELISA relative to N-cyclohexyl-2-(4-oxo-3-phenyl-4,5-dihydro-3H-pyrimido[5,4-b]indol-2-ylthio)acetamide. In short, it runs like this: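 Human PBMC from buffy coats, 1 × 10^6/mL in complete RPMI, 18 h at 37 °C, 5% CO2 with compound at 10 μM; IL-8 in supernatant by ELISA, normalized to reference hit set at 100. LPS 10 ng/mL positive control.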
Chain of Toll-like receptor 4 (Homo sapiens) (O00206 whole entry): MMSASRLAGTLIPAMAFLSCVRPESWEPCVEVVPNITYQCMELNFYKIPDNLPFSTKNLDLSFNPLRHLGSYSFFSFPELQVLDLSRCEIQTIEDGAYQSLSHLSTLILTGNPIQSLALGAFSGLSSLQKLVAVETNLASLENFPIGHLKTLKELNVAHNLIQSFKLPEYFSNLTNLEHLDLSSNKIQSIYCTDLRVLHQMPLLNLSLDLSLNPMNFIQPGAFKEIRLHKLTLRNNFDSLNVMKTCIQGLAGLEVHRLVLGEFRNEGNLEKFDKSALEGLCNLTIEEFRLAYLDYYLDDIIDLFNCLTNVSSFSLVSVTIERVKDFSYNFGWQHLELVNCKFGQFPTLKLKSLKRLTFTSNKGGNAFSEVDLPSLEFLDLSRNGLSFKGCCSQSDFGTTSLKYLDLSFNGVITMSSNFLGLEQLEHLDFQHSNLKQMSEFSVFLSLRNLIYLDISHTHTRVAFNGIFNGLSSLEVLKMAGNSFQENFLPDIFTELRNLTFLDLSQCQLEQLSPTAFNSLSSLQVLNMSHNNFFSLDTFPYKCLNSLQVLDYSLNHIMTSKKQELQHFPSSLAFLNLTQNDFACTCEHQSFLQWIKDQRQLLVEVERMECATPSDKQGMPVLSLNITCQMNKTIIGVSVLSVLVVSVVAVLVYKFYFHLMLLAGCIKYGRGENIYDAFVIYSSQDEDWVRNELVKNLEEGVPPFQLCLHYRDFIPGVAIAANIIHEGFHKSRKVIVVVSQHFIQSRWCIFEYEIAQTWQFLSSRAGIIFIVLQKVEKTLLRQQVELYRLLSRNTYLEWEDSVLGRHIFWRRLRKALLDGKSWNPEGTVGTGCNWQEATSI

The target in test [2] is T1, Toll-like receptor 4 (Mus musculus) (UniProt Q9QUK6).
T1 sequence (whole entry): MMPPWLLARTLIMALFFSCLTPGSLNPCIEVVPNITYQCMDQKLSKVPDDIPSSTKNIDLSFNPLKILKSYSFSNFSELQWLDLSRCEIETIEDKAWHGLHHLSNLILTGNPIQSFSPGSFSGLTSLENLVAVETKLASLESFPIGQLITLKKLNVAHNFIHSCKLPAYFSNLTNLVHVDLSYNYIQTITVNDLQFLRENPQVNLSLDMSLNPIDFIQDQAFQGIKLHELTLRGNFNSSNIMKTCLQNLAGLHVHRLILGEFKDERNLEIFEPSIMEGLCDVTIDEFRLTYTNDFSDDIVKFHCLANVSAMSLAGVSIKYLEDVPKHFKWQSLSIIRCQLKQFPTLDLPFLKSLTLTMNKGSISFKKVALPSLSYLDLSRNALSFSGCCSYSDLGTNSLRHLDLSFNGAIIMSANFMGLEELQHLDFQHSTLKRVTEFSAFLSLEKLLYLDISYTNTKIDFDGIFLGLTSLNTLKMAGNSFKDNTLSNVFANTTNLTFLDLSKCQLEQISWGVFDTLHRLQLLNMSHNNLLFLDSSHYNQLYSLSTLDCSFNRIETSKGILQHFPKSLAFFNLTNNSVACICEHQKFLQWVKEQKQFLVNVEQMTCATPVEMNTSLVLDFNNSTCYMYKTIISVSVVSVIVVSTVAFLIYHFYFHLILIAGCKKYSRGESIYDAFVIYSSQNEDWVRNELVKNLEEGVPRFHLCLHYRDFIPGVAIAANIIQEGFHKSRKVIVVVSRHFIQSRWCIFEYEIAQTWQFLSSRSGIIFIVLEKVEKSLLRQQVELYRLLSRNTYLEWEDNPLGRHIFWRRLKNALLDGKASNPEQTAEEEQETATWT
As to the kind of experiment: Activation of TLR4 in C57BL/6 mouse BMDC cells assessed as AUC of IL6 release after 18 hrs by ELISA relative to N-cyclohexyl-2-(4-oxo-3-phenyl-4,5-dihydro-3H-pyrimido[5,4-b]indol-2-ylthio)acetamide. The gist of the method: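 C57BL/6 bone marrow DC, 10^5 cells/well in RPMI-10% FCS, 18 h at 37 °C with titrated doses 312 nM–10 μM; supernatant IL-6 by ELISA. Each curve converted to percent activity (background subtracted, plate-adjusted), AUC by trapezoid method, normalized to reference hit set at 100 per experiment. LPS 10 ng/mL positive control; 0.5% DMSO vehicle.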

Test [3] concerns the target T1, Toll-like receptor 4 (Mus musculus). As to the kind of experiment: Activation of TLR4-mediated type 1 IFN release in C57BL/6 mouse BMDC cells after overnight incubation by luciferase reporter gene assay. In short, it runs like this: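 Wild-type BMDC incubated overnight with graded concentrations (0.5% DMSO vehicle); 50 μL supernatant put on L929-ISRE luciferase reporter cells (5 × 10^4/well, DMEM-10) for 6 h; luciferase read, quantified against mouse IFN-β standard. Mean ± SEM of triplicates, two independent experiments.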

In test [4] the target is T2, Toll-like receptor 8 (Homo sapiens) (UniProt Q9NR97).
T2 sequence (whole entry): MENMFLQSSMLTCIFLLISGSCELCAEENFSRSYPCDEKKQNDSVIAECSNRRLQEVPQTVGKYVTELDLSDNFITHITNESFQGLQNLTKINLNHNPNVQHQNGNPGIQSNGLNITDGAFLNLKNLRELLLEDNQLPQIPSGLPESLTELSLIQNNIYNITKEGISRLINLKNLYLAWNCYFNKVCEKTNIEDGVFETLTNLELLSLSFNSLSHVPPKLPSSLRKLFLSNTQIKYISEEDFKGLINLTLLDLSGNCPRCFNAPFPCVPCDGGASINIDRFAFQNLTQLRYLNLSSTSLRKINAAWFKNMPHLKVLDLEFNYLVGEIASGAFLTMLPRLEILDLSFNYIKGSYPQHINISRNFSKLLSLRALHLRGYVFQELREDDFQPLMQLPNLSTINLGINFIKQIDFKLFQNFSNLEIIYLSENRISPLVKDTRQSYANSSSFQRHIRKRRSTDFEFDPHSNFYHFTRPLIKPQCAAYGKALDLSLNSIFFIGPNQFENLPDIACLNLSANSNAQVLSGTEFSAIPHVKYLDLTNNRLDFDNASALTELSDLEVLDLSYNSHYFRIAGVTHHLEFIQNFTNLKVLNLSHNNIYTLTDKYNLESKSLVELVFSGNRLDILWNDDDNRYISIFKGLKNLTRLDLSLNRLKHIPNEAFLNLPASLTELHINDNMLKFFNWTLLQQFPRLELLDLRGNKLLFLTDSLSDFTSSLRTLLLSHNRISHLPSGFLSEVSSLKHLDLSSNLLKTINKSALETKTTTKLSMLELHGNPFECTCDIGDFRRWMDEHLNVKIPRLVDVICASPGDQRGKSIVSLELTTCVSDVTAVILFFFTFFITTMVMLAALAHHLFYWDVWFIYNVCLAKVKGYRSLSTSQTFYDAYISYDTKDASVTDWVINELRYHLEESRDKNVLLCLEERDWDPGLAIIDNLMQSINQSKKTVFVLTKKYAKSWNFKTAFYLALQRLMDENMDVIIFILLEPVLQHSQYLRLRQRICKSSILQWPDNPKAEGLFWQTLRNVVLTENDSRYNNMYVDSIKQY
As to the kind of experiment: Activation of human TLR8 transfected in HEK293 cells at 10 uM after 20 to 24 hrs by SEAP assay.

For test [5], the target named is Toll-like receptor 3 (Homo sapiens) (UniProt O15455). As to the kind of experiment: Activation of human TLR3 transfected in HEK293 cells at 10 uM after 20 to 24 hrs by SEAP assay.
Chain of Toll-like receptor 3 (Homo sapiens) (O15455 whole entry): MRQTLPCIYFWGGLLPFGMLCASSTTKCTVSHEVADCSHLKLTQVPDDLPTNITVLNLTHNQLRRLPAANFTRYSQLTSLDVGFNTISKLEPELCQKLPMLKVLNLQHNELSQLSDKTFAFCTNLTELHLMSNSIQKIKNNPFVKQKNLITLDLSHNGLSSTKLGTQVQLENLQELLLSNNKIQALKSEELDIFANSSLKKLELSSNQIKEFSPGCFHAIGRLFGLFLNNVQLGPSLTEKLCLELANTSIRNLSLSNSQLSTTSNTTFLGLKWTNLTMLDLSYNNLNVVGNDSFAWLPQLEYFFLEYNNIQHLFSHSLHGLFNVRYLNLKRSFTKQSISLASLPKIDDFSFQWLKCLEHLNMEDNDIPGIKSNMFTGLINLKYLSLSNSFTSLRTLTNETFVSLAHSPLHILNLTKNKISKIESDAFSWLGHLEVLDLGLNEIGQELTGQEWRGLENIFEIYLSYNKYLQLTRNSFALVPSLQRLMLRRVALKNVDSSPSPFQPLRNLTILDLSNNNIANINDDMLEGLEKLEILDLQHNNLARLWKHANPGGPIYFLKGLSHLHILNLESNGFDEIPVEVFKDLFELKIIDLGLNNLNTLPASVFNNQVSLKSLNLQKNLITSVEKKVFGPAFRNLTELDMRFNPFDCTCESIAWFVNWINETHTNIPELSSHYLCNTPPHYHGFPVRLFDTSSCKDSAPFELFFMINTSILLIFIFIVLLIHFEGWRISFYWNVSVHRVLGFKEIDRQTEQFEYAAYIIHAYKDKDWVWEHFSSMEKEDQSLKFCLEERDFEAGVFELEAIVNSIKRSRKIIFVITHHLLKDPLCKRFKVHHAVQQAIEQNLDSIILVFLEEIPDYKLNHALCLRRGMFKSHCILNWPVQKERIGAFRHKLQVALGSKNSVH

The source made the active and inactive calls. The rule behind the calls is not given here.

As to `O=C(CSc1nc2c([nH]c3ccccc32)c(=O)n1-c1ccccc1)NC1CCCCC1`, the Activity in test [1] was 100%; in test [2], 100%; in test [3], “Dose-dependent effect”. Further, the result in test [4] and in test [5] was inactive.
